Test results as given in ChEMBL document CHEMBL1134455, “Synthesis and evaluation of 4-fluoro-8-substituted-2,3,4,5-tetrahydro-1H-2-benzazapines as selective inhibitors of phenylethanolamine N-methyltransferase versus the alpha(2)-adrenoceptor” (J Med Chem, 2001).

Assays:
[1] = Selectivity ratio (alpha2/PNMT)
[2] = target: T1, Adrenergic receptor alpha-2 (Rattus norvegicus, UniProt P22086+P19328+P22909); assay: Binding affinity to alpha-2 adrenergic receptor by displacement of [3H]clonidine; format: protein assay
T1 sequence (P22086 whole entry): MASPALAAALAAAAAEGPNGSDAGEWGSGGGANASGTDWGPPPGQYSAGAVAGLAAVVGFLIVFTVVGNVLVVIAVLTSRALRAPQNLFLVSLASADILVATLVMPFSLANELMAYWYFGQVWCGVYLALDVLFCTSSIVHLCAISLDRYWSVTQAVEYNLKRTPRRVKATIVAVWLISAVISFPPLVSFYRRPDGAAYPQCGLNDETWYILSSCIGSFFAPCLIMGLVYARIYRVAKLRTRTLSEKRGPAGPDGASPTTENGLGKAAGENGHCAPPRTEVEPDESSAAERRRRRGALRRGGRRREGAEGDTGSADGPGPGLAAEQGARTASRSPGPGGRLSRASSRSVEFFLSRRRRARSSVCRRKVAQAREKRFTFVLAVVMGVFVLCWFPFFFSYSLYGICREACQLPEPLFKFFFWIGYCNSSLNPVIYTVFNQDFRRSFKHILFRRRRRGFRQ
T1 sequence (P19328 whole entry): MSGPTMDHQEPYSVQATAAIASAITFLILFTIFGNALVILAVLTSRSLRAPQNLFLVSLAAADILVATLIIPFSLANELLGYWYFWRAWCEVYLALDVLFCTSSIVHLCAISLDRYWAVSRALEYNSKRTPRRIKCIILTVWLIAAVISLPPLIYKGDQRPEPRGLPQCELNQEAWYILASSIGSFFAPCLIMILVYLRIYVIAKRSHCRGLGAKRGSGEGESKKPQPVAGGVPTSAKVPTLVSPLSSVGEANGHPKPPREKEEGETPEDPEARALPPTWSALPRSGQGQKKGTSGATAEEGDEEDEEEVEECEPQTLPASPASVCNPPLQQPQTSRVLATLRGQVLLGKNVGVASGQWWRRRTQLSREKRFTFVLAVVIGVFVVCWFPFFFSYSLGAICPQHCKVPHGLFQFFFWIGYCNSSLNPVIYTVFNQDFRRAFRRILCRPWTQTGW
T1 sequence (P22909 whole entry): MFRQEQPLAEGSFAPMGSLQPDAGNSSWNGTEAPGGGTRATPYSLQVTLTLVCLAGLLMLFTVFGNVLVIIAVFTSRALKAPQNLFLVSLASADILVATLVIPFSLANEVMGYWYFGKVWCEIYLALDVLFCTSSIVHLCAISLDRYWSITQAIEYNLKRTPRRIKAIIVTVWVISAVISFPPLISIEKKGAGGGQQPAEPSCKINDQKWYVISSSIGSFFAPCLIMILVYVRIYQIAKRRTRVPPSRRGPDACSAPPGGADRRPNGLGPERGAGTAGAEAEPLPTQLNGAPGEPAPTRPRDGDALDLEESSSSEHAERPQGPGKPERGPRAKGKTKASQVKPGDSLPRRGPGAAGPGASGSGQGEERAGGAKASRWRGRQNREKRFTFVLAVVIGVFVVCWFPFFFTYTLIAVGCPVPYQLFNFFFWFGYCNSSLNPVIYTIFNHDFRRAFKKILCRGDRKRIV
Summary of the method: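 Male Sprague Dawley rat cortex homogenized, washed thrice by centrifugation in 50 mM Tris/HCl pH 7.7. Incubated with [3H]clonidine (final 2.0 nM) and varied inhibitor concentrations, 25 °C 30 min; GF/B filtration, scintillation counting. Nonspecific binding with 2 uM phentolamine. IC50 by log-probit analysis, converted to Ki via Cheng–Prusoff (Hill coefficients near one).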

[3] = target: T2, Phenylethanolamine N-methyltransferase (Bos taurus, UniProt P10938); assay: Ability to inhibit phenylethanolamine N-methyl-transferase (PNMT)
T2 sequence (P10938 whole entry): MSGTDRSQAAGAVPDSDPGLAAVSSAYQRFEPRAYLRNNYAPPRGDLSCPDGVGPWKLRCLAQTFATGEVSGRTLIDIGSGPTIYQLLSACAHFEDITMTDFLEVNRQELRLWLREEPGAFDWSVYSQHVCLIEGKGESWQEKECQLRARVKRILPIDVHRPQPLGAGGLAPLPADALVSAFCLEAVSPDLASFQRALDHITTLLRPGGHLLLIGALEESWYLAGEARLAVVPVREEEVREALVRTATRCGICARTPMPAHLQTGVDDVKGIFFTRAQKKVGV

SMILES	Selectivity [1]	Ki [2] [µM]	Ki [3] [µM]
O=[N+]([O-])c1ccc2c(c1)CNCC(O)C2 (stereo not given)	130	680	5.3
Clc1ccc2c(c1Cl)CNCC2	0.095	–	–
O=[N+]([O-])c1ccc2c(c1)CNC(CF)C2 (stereo not given)	140	–	–
FC1CNCc2cc(Br)ccc2C1 (stereo not given)	130	49	0.39
FC1CNCc2ccccc2C1 (stereo not given)	47	93	2
FCC1Cc2ccc(Br)cc2CN1 (stereo not given)	10	–	–
COc1ccc2c3c([nH]c2c1)C=NCC3	4.4	–	–
N#Cc1ccc2c(c1)CNC(CF)C2 (stereo not given)	420	–	–
O=[N+]([O-])c1ccc2c(c1)CNCC(F)C2 (stereo not given)	940	510	0.54
N#Cc1ccc2c(c1)CNCC(F)C2 (stereo not given)	77	100	1.3
NS(=O)(=O)c1ccc2c(c1)CNC(CF)C2 (stereo not given)	1000	–	–
NS(=O)(=O)c1ccc2c(c1)CNC(CO)C2 (stereo not given)	4100	–	–
O=[N+]([O-])c1ccc2c(c1)CNCC2CF (stereo not given)	17	35	2.1
